Active and inactive are the calls of the source. No cut-off for these calls is given here.
Key:
[1] = tested on: Mus musculus; assay: Toxicity in nude BALB/c mouse xenografted with human SiHa cells assessed as signs of distress at 5 to 20 mg/kg, ip administered every other day for 24 days; type: organism-based; conditions: in vivo, 576 h
[2] = Binding affinity to KRAS promoter G-quadruplex DNA (unknown origin) after 1 min by fluorescence titration method; type: ADME
In short: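 Oligonucleotide stock added stepwise to fixed-concentration compound in 10 mM Tris-HCl pH 7.2, 100 mM KCl; equilibrated ≥1 min after each addition, emission read with excitation at 350 nm. KD from fitting titration data to the Benesi–Hildebrand equation; 1:1 stoichiometry checked by Job plot.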

[3] = Stabilization of antiparallel HRAS G-quadruplex DNA (unknown origin) assessed as effect on melting temperature at 15 uM by circular dichroism spectroscopic assay; type: ADME
In short: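 CD melting of 3 µM annealed G-quadruplex with or without 15 µM ligand in 10 mM Tris-HCl pH 7.2 with 2 mM KCl (50 mM KCl for htg22 and HRAS); read every 5 °C over 25–95 °C, heating 1 °C/min.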

[4] = Stabilization of wild type c-Myc promoter G-quadruplex DNA (unknown origin) transfected in human SiHa cells co-expressing psiCHECK2 luciferase plasmid assessed as inhibition of gene transcription at 1.25 to 2.5 uM after 48 hrs by dual-luciferase reporter gene assay; type: cell-based
In short: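 SiHa cells transfected with psiCHECK2 carrying wild-type or mutant c-MYC promoter driving Renilla luciferase, firefly luciferase on same plasmid; compound added 4 h post-transfection, incubated further at 37 °C; Renilla signal normalized to firefly; three repeats, mean ± SEM.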

[5] = organism: Homo sapiens; assay: Stabilization of c-Myc promoter G-quadruplex DNA in human CA46 cells assessed as effect on exon 2 transcriptional level at 1.25 to 5 uM after 6 hrs by RT-PCR analysis; type: cell-based
In short: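 RAJI and CA46 cells treated 6 h over a concentration range; total RNA reverse-transcribed (oligo dT18, M-MLV, 42 °C 1 h then 85 °C 5 min); exon 1 and exon 2 amplified by real-time PCR with exon-specific primers, products run on 1% agarose gel; three repeats.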

[6] = tested on: Huh-7; assay: Cytotoxicity against human Huh7 cells assessed as reduction in cell viability after 24 hrs by MTT assay; type: functional, cell-based; conditions: Huh-7, 24 h
In short: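 Cells seeded at 5.0×10^3 per well, exposed to compound for 24 h; MTT (2.5 mg/mL) added for 4 h, formazan dissolved in DMSO, OD read at 570 nm. Triplicate; IC50 from curves of mean OD against concentration.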

[7] = tested on: BJ; assay: Cytotoxicity against human BJ cells assessed as cell growth inhibition at 1.2 to 3 uM after 130 hrs by RTCA assay; type: cell-based
In short: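 Cells seeded at 2000 per well on impedance plates, settled 20 min at room temperature, profiled 24 h; medium then replaced with compound-containing medium and cells monitored to 130 h total. Cell index normalized to 1.0 at the time point just before compound addition.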

[8] = tested on: SiHa; assay: Antiproliferative activity against human SiHa cells assessed as reduction in colony formation at 0.5 uM measured on day 8 by crystal violet-staining based assay; type: functional, cell-based
In short: (§1)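 Cells seeded at 300 per well in six-well plates, exposed to compound at 37 °C, 5% CO2, with drug-containing medium replaced every 2 days; after 8 days of culture, colonies fixed with methanol and stained with crystal violet.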

[9] = tested on: BJ; assay: Antiproliferative activity against human BJ cells assessed as reduction in colony formation at 0.5 uM measured on day 8 by crystal violet-staining based assay; type: cell-based; in short: as §1
[10] = tested on: SiHa; assay: Induction of cell cycle arrest in human SiHa cells assessed as accumulation at G0/G1 phase up to 5 uM after 12 hrs by propidium iodide-staining based FACS analysis (reference value: 61%); type: functional
In short: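 SiHa cells treated 12 h, fixed in 70% ethanol at 4 °C overnight, stained with 50 µg/mL PI plus 75 KU/mL RNase A in PBS for 30 min in the dark at room temperature; flow cytometry, 1.6×10^4 events per sample, cell cycle distribution analyzed.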

[11] = tested on: SiHa; assay: Induction of apoptosis in human SiHa cells assessed as early apoptotic cells at 5 uM after 24 hrs by Annexin V-FITC/propidium iodide-staining based flow cytometric analysis; type: functional
[12] = tested on: SiHa; assay: Induction of cell cycle arrest in human SiHa cells assessed as downregulation of Cyclin D1 protein levels after 24 hrs by Western blot analysis; type: functional, cell-based
In short: (§2)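 SiHa cells (2.0×10^5 per well) treated 24 h, lysed at 4 °C for 30 min, supernatant cleared at 15,000 rpm; protein measured by BCA, 30 µg resolved on 10% SDS-PAGE, transferred to nitrocellulose, blocked in 5% milk/TBS-Tween 1 h, primary antibodies overnight at 4 °C, HRP secondaries 2 h at room temperature.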

[13] = tested on: SiHa; assay: Induction of cell cycle arrest in human SiHa cells assessed as upregulation of p27 protein levels after 24 hrs by Western blot analysis; type: functional, cell-based; in short: as §2
[14] = tested on: SiHa; assay: Induction of apoptosis in human SiHa cells assessed as upregulation of cleaved PARP protein levels at 1.25 to 5 uM after 24 hrs by Western blot analysis relative to control; type: functional, cell-based; in short: as §2
[15] = tested on: SiHa; assay: Antitumor activity against human SiHa cells xenografted in nude BALB/c mouse assessed as tumor growth inhibition at 20 mg,kg, ip administered every other day for 24 days; type: functional
In short: (§3)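 BALB/c nude mice (5 weeks old) given 1×10^7 SiHa cells subcutaneously in right flank; at ~50 mm3 tumor volume, randomized (10 per group) and dosed intraperitoneally every other day for 24 days; controls got equal-volume saline. Caliper volume as 1/2 × length × width2; tumors weighed at end; inhibition rate = (1 − mean treated tumor weight/mean control tumor weight) × 100%.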

[16] = tested on: SiHa; assay: Antitumor activity against human SiHa cells xenografted in nude BALB/c mouse assessed as tumor growth inhibition at 10 mg,kg, ip administered every other day for 24 days; type: functional; in short: as §3
[17] = tested on: SiHa; assay: Antitumor activity against human SiHa cells xenografted in nude BALB/c mouse assessed as tumor growth inhibition at 5 mg,kg, ip administered every other day for 24 days; type: functional; in short: as §3
[18] = tested on: Mus musculus; assay: Toxicity in nude BALB/c mouse xenografted with human SiHa cells assessed as signs of pain at 5 to 20 mg/kg, ip administered every other day for 24 days; type: organism-based; conditions: in vivo, 576 h
[19] = Binding affinity to 1 uM VEGF promoter G-quadruplex DNA (unknown origin) at 1 uM after 1 min by fluorescence spectroscopic analysis; type: ADME
In short: (§4)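 Fluorescence emission spectra of 1 µM compound mixed with 1 µM pre-annealed oligonucleotide (G-quadruplexes folded in 100 mM KCl by heating to 95 °C for 5 min, slow cooling), in Tris-HCl buffer.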

[20] = Binding affinity to 1 uM C-KIT1 promoter G-quadruplex DNA (unknown origin) at 1 uM after 1 min by fluorescence spectroscopic analysis; type: ADME; in short: as §4
[21] = Binding affinity to 1 uM PDGFA promoter G-quadruplex DNA (unknown origin) at 1 uM after 1 min by fluorescence spectroscopic analysis; type: ADME; in short: as §4
[22] = tested on: Mus musculus; assay: In vivo stabilization of c-Myc G-quadruplex DNA in human SiHa cells xenografted in nude BALB/c mouse assessed as decrease in c-Myc expression at 20 mg/kg, ip administered every other day for 24 days by immunohistochemistry; type: functional, organism-based

CCn1c2ccccc2c2cc(-c3nc(-c4ccc(N5CCN(C)CC5)cc4)c(-c4ccc(N5CCN(C)CC5)cc4)n3-c3ccc(OC)cc3)ccc21
Activity [1]: Non-Toxic | Kd [2]: 1 µM | Activity [3]: Not Active | inhibition [4]: Active | Activity [5]: inactive | IC50 [6]: 4.1 µM | growth inhibition (GI) [7]: Non-Toxic | Activity [8]: Active | Activity [9]: Non-Toxic | Activity [10]: 70% | Activity [11]: 22% | Activity [12]: Dose-dependent effect | Activity [13]: Dose-dependent effect | Activity [14]: Active | TGI [15]: 69% | TGI [16]: 64% | TGI [17]: 57% | Activity [18]: Non-Toxic | Activity [19]: Not Active | Activity [20]: Not Active | Activity [21]: Not Active | Activity [22]: Active

— ChEMBL document CHEMBL4033789, “Discovery of a New Four-Leaf Clover-Like Ligand as a Potent c-MYC Transcription Inhibitor Specifically Targeting the Promoter G-Quadruplex” (J Med Chem, 2018)
